The record followed here is PubChem BioAssay AID720717 (ICCB-Longwood Screening Facility, Harvard Medical School, 2013).

Each structure is given as a SMILES string. Several values for one entry are separate records, joined by “and”; a condition that tells them apart may be missing. Equal entries are not always repeated. The campaign covered roughly 51,000 compounds. About 150 (0.29%) were called active.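 How the source made its calls: active means both repeat wells score below -2 in polarization z-score versus plate sample wells, excluding overly bright wells; inactive means the rest.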 What follows is part of a selection rich in actives, with near analogues and random picks from the rest.

The test system of this experiment is LANA (ORF73) N-terminal peptide binding to nucleosomes, Human herpesvirus 8. The experiment can be described thus: inhibitors of KSHV LANA-nucleosome binding, primary screen, biochemical, fluorescence polarization, FITC-LANA1-23, chicken nucleosomes (AID 720717). The conditions noted are these: FITC-LANA1-23 / chicken nucleosome fluorescence polarization; active compounds read low. The procedure, abridged:
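Material: Purified chicken nucleosomes with FITC-labelled LANA N-terminal peptide (1-23) | Reagent: 50 nM FITC-LANA1-23 probe | Medium: TEN-BT buffer, pH 7.5 | Times: 10–45 min incubation at room temperature | Detection: Fluorescence polarization | Replication: Duplicates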
With `S=c1[nH]nc(NCCc2ccccc2)s1`, the z-score was 0.44 (inactive). As for `CCCCSC1=NC(=O)CC(=O)N1`, the z-score is -1.46 (inactive). With `O=C(NC1CCCC1)c1[nH]nc2c1CCc1ccccc1-2`, the z-score was 0.227 (inactive). For the molecule `Nc1nonc1-n1nnc(C(=O)N=Nc2c(O)[nH]c3ccc(Br)cc23)c1-c1ccccc1`, the z-score was 0.712 (inactive). As for `CC[N+](C)(CC)CCC[n+]1c(-c2ccccc2)c2cc(N)ccc2c2ccc(N)cc21`, the z-score is -3.89 (active) and -3.44 (active). Turning to `Cc1ccccc1NC(=O)N1CC(C)CC(C)C1` (stereo not given), the z-score was -0.339 (inactive). Take `COc1cccc(NS(=O)(=O)c2ccc3[nH]cc(C(=O)N4CCCCC4C)c(=O)c3c2)c1` (stereo not given): the z-score is 0.613 (inactive). Take `O=C(O)c1cccc2c1C(=O)N(C1CCCC1)C2`: the z-score is 0.735 (inactive). With `Cc1cc(N2CCOCC2)nc2ccc(NC(=O)CCC(=O)NC3CCCCC3)cc12`, the z-score was 0.0965 (inactive). In the case of `CCOC(=O)C1=NNC2C(=O)N(c3cc(Cl)ccc3OC)C(=O)C12` (stereo not given), the z-score was -0.513 (inactive). Then `CCCc1cc(SCC(=O)O)n2c(nc3ccccc32)c1C#N`, with -0.397 (inactive); and `O=S(=O)(c1cnc[nH]1)N1CCN(Cc2ccccc2)CC1`, with -0.596 (inactive); and `CCC(=O)NC1CC(=O)N(c2ccc(F)cc2)C1` (stereo not given), with -0.098 (inactive). Take `CN1C(=O)CC(N2CCN(C/C=C/c3ccccc3)CC2)C1=O` (stereo not given): the z-score was 0.0475 (inactive). For the molecule `C/C(=N/NC(=O)Cc1cc(=O)[nH][nH]1)c1ccc(Cl)cc1`, the z-score was -0.559 (inactive). In the case of `COc1ccc(N(C)S(=O)(=O)c2ccc3c(c2)CC(C)N3C(=O)C2CC2)c(OC)c1` (stereo not given), the z-score is -0.361 (inactive). Regarding `CCCCc1ccc(NC(=O)CC)c(C)c1`, the z-score is 1.52 (inactive).

As to `CCc1cccc2c(C=C(C#N)C#N)cn(CC(=O)NC3CCCC3)c12`, the z-score was 0.0985 (inactive). `COc1cccc(/C=C2/Sc3ccc(C(=O)NCc4ccco4)cc3NC2=O)c1`: the z-score was -0.179 (inactive). Take `O=C(O)/C=C\C(=O)NCc1ccc2c(c1)OCO2`: the z-score is 0.273 (inactive). Regarding `CCOC(=O)c1cc(-c2ccc(C)cc2)n(CCC(=O)Nc2nccs2)c1C`, the z-score is 0.181 (inactive). Regarding `O=S1(=O)CCC(S(=O)(=O)NC2CCCC2)C1` (stereo not given), the z-score was -1.02 (inactive). The value for `O=C1Nc2ccccc2N(c2ccccc2)N1` was -3.48 (active). As to `Cc1ccccc1-c1n[nH]n2c1nc(=O)c1cc(Cl)ccc12`, the z-score is 0.639 (inactive). `N/C(=N\O)c1cnn2c(C(F)(F)F)cc(C(F)(F)F)nc12`: the z-score is -0.264 (inactive). `O=C(OCc1ccccc1Cl)c1cc(=O)[nH]c2ccccc12`: the z-score was -1.04 (inactive). For the molecule `O=c1c(-c2cc3ccccc3o2)[n+]([O-])c2ccccc2n1O`, the z-score was -2.61 (active).

In the case of `Cc1cc2c(cc1S(=O)(=O)CCC(=O)N1CCCC1)OCC(=O)N2`, the z-score was -1.11 (inactive). For `CC(=O)Oc1cc(-c2ccccc2)nn1C`, the z-score was 0.038 (inactive).

`COc1cccc(NC(=O)c2nn(C)c3c2COc2ccccc2-3)c1`: the z-score was -1.79 (inactive). With `O=C1CCCc2nc3nc(-c4ccncc4)nn3cc21`, the z-score was -0.949 (inactive). As for `O=C1CCCC2=C1C(c1ccccn1)Nc1ccc3ncccc3c12` (stereo not given), the z-score was -0.381 (inactive). The value for `N/C(=N\OC(=O)CC1CCCCC1)c1ccccc1` was -0.568 (inactive); that for `Cc1ccc(C(C(=O)NCc2ccccc2)N(C(=O)C2COc3ccccc3O2)c2cccc(O)c2)o1` (stereo not given) was -0.115 (inactive); that for `CN1C(=O)/C(=C/C=C2\SCCN2C)OC1=S` was -2.92 (active). Then `CN(C)/C=C/c1nc(C(F)(F)F)c(C#N)s1`, with 5.21 (inactive). Take `COc1ccc(C(=O)N(C)C2CCCCC2)cc1`: the z-score was -0.539 (inactive). On to `O=C(CSc1nnc(Cc2cc(=O)[nH]c(=O)[nH]2)n1-c1ccccc1)NCc1ccco1`, for which the z-score is 0.726 (inactive). On to `CC(C)NC(=S)N/N=C/c1ccn[nH]1`, for which the z-score is 0.944 (inactive).

Consider `COc1ccc(C2=NS(=O)(=O)N(C)C(C(=O)NCC(C)C)=C2)cc1OC`, for which the z-score is -0.724 (inactive).
